Compounds with a hit are over-represented: about 1.7% of the library has one in this group of screens.
CXCR6 block = CXCR6 receptor inhibitors, primary screen, cell-based, beta-arrestin, luminescence, CHO-K1 PathHunter, 1536-well | C-X-C chemokine receptor type 6 (Homo sapiens), O00574 | AID 602244, 2012 | 360,000 tested, 0.36% active | inhibition, % at 20 µM; in the data active means inhibition above about 34%, passing the limit was not always enough;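 further: antagonist mode with CXCL16 agonist at 10 nM final; 0% = 10 nM CXCL16 with DMSO and 100% = unstimulated wells without agonist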
CCR6 antag = CCR6 receptor antagonists, primary screen, cell-based, CHO-K1, luminescence, beta-arrestin, uHTS; C-C chemokine receptor type 6 (Homo sapiens), P51684; CHO-K1 CCR6 PathHunter beta-arrestin, CCL20-stimulated; inhibition, % at 20 µM; 340,000 tested, 0.49% active; AID 493098, 2011;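 active means compounds whose inhibition of the agonist-driven luminescence signal at 20 µM reaches about 50%, limit read from the data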;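 further: cells stimulated with CCL20 at 14 nM final; plate controls were DMSO with CCL20 for no effect and DMSO without agonist for full effect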
APJ antag = antagonists of human apelin receptor APJ, primary screen, CHO-K1 cells, beta-arrestin complementation, luminescence | P35414 | inhibition, % at 20 µM | 330,000 tested, 0.32% active;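 active means inhibition above about 40% at 20 µM, limit read from the data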;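 further: cells challenged with 10 nM apelin-13 agonist together with compound; plate controls were apelin-13 plus DMSO wells for no effect and DMSO wells lacking apelin-13 for full effect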
Target sequence (P35414 whole entry, looked up): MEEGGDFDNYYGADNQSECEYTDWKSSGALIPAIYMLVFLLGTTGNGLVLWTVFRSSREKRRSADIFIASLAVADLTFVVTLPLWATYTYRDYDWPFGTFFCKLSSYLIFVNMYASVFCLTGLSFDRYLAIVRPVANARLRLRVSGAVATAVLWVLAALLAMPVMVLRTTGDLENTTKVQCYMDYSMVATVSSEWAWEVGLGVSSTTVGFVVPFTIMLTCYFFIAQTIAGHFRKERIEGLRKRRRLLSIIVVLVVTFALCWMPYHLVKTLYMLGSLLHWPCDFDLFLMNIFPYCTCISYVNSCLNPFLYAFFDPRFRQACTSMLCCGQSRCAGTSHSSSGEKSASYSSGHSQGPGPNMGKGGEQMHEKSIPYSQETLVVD
Beta2AR agonist = beta2AR agonists driving receptor internalization, primary screen, cell-based, FAP fluorogen, flow cytometry; Beta-2 adrenergic receptor (Homo sapiens), P07550; Am2.2-beta2AR cells; response, % (concentration not given with the values); 340,000 tested, 0.43% active;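 active means response above a set limit, near 3 SD of response in nonfluorescent compounds, cut at about 42% in these data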
PfGluPho inh = PfG6PD enzyme inhibitors, primary screen, biochemical, fluorescence intensity, uHTS. glucose-6-phosphate dehydrogenase-6-phosphogluconolactonase (Plasmodium falciparum 3D7). PfGluPho enzyme, NADPH resazurin-diaphorase fluorescence. inhibition, % at 20 µM. 350,000 tested, 0.78% active. AID 504690, 2011;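 active means inhibition reaching at least a set limit at 20 µM in the primary screen, cut at about 59% in these data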;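 further: 0% = DMSO wells with substrate and 100% = DMSO wells lacking glucose-6-phosphate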
APJ ag = agonists of human apelin receptor APJ, primary screen, CHO-K1 cells, PathHunter beta-arrestin, luminescence; P35414; 0% DMSO wells, 100% apelin; activation, % at 20 µM; 330,000 tested, 0.11% active; AID 2520, 2010;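 active means activation more than six SD over the plate average, tested at 20 µM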;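 further: 0% = DMSO alone and 100% = apelin-13 at 10 nM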
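Assay system – PathHunter CHO-K1 APJ (AGTRL-1) beta-arrestin reporter cells · Compound – one dose, 20 µM compound, 1% DMSO · Timing – compound 90 min 25 °C, reagent 1 h · Measured by – luminescence from split beta-galactosidase complementation, Galacton Star/Emerald II substrate · Measure – beta-arrestin recruitment to APJ as agonist activity, luminescent signal · Benchmarks – DMSO vs Apelin-13 10 nM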
PfGluPho conf = PfG6PD inhibitors, hit retest, confirmation, biochemical, fluorescence intensity, single concentration. inhibition, % at 20 µM. 2,400 tested, 34% active. shares compounds with PfGluPho inh. recombinant PfGluPho, NADPH-diaphorase-resazurin fluorescence;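 active means inhibition of at least 50% at 20 µM in any single replicate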;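 further: 0% = DMSO with substrate and 100% = DMSO lacking glucose-6-phosphate substrate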
Diaphorase 10uM = diaphorase inhibitors and chemical oxidizers, confirmation, counter-screen for P. falciparum G6PD inhibitor project, biochemical, fluorescence intensity, 10 µM NADPH | shares compounds with PfGluPho inh | diaphorase-coupled resazurin reduction, NADPH 10 uM | inhibition, % at 20 µM | 820 tested, 39% active | AID 504862, 2011;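 active means average inhibition reaching 50% or more with the compound at 20 µM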;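 further: resorufin red fluorescence formed as diaphorase reduces resazurin using NADPH; 0% = DMSO with enzyme and 100% = DMSO without enzyme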
Diaphorase 30uM = diaphorase inhibitors and chemical oxidizers, confirmation, counter-screen for P. falciparum G6PD inhibitor project, biochemical, fluorescence intensity, 30 µM NADPH | shares compounds with PfGluPho inh | Diaphorase/resazurin coupled assay, resorufin fluorescence | inhibition, % at 20 µM | 820 tested, 29% active | AID 504863, 2011;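 active means inhibition averaging 50% or more, tested at 20 µM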;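 further: 0% = DMSO with enzyme and 100% = DMSO wells lacking diaphorase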
An asterisk follows results filed as active.

What do the screens show for `Cc1cc(C(=O)CSc2nnc(-c3ccco3)o2)c(C)n1-c1ccc2c(c1)OCCO2`?
CXCR6 block: -2; CCR6 antag: -5; APJ antag: 0; Beta2AR agonist: 0; PfGluPho inh: 75*; APJ ag: -1; PfGluPho conf: 36

Results for CCOc1ccc2[nH]c3ncccc3c(=O)c2c1 ?
CXCR6 block: -20; CCR6 antag: -2; APJ antag: -12; Beta2AR agonist: 12; PfGluPho inh: 2; APJ ag: 2

Results for COc1cc(/C=C2\SC(=O)NC2=O)ccc1Oc1ccc([N+](=O)[O-])cc1[N+](=O)[O-] ?
CXCR6 block: -16; CCR6 antag: -23; APJ antag: -22; Beta2AR agonist: 5; PfGluPho inh: 9; APJ ag: 3

How did C[C@H](O)[C@@H]1C(=O)N2CCc3ccc(N4CCOCC4)cc3[C@@H]2C[C@@H]1N(C)C(=O)Nc1ccccc1 do in these assays?
CXCR6 block: -4; CCR6 antag: 2; Beta2AR agonist: -14; PfGluPho inh: -1

What do the screens show for `Cc1nc2ccc(S(=O)(=O)N3CCCCC3)cc2s1`?
CXCR6 block: -2; CCR6 antag: 8; APJ antag: 1; Beta2AR agonist: -4; PfGluPho inh: -19; APJ ag: 0

Results for COc1ccccc1C=NN=C(NN=Cc1ccccc1OC)NN=Cc1ccccc1OC ?
CXCR6 block: -4; CCR6 antag: 19; Beta2AR agonist: 19; PfGluPho inh: 77*; PfGluPho conf: 29

What do the screens show for `COC(=O)CCC(=O)OC1(C)C(=O)C2=CN(c3ccccc3)C(c3ccc(OC)cc3)=CC2=C(Br)C1=O` (stereo unspecified)?
CXCR6 block: -9; CCR6 antag: -5; APJ antag: -123; Beta2AR agonist: -4; PfGluPho inh: 73*; APJ ag: 21; PfGluPho conf: 74*; Diaphorase 10uM: 50*; Diaphorase 30uM: 39

How did CC(C)(C)OC(=O)N1CCC(NC(=O)c2[nH]cnc2C(=O)Nc2ccon2)CC1 do in these assays?
CXCR6 block: 3; CCR6 antag: 14; APJ antag: 9; Beta2AR agonist: 5; PfGluPho inh: -11; APJ ag: 1

How did Cc1csc(NC(=O)c2cc3c(s2)CCCC3)n1 do in these assays?
CXCR6 block: -13; CCR6 antag: 5; APJ antag: 2; Beta2AR agonist: -4; PfGluPho inh: 62*; APJ ag: -1; PfGluPho conf: 9

What do the screens show for `CCn1c(SCC(=O)Nc2ccc(OC)c(OC)c2)nnc1-c1cnccn1`?
CXCR6 block: -4; CCR6 antag: 18; APJ antag: -4; Beta2AR agonist: -2; PfGluPho inh: 16; APJ ag: -4

Results for COCCN1C=C2C(=O)C(C)(OC(=O)CCc3ccccc3)C(=O)C=C2C=C1c1ccc(C#N)cc1 (stereo unspecified) ?
CXCR6 block: -7; CCR6 antag: -8; APJ antag: -115; Beta2AR agonist: -17; PfGluPho inh: 62*; APJ ag: 27; PfGluPho conf: 22

What do the screens show for `O=c1c2ccccc2sn1-c1ccccc1F`?
CXCR6 block: 3; PfGluPho inh: 122*; PfGluPho conf: 109*; Diaphorase 10uM: -8; Diaphorase 30uM: 8

How did CN1/C(=C\C(=O)c2cccnc2)Sc2ccccc21 do in these assays?
CXCR6 block: 2; CCR6 antag: -2; APJ antag: 6; Beta2AR agonist: -11; PfGluPho inh: 26; APJ ag: 2

Compound activity: PubChem BioAssay, several laboratories
